The inhibition in vivo is the change of the read-out against control, counted positive when it falls. As a reminder, the ED50 is the dose that gives a 50% effect, or the effect in half of the subjects.

Series [1] deals with Rattus norvegicus. Description: Antiinflammatory activity in Wistar rat assessed as inhibition of carrageenan-induced paw edema at 50 mg/kg, po administered 1 hr prior to carrageenan challenge measured 3 hrs post-carrageenan injection. The class given is functional. In a few lines: (§1)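 Female Carworth Wistar rats (120-150 g), ten per group, are fasted 12-16 h with water allowed. Compounds are given orally as an aqueous Tween 80 suspension (10 ml/kg); controls get vehicle. After 1 h, 0.1 ml of 1% carrageenan is injected subplantar into the left hind paw. Paw volume is read by mercury displacement before and 3 h after injection. Result is % edema difference versus control.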
Background: Carrageenan injected into the paw causes an acute inflammation.

For series [2], the system named is Rattus norvegicus. Description: Antiinflammatory activity in po dosed Wistar rat assessed as inhibition of carrageenan-induced paw edema administered 1 hr prior to carrageenan challenge measured 3 hrs post-carrageenan injection. The class given is functional. The essentials: as §1
Series [3] relates to Mus musculus. Description: Analgesic activity in po dosed CD-1 mouse assessed as inhibition of phenylquinone-induced writhing administered prior to phenylquinone challenge measured 5 mins after phenylquinone injection. The class given is functional. Conditions: CD-1, po. The essentials: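 Male CD-1 Charles River mice (18-24 g), fed ad libitum, are dosed orally with drug as an aqueous suspension with Tween 80 (10 ml/kg); controls get vehicle. Phenylquinone (0.125% in 5% aqueous ethanol) is given ip at 10 ml/kg at the peak-activity time. Writhes are counted for 10 min, starting 5 min post-injection. Ten mice per group, four doses. Result is % inhibition of writhes versus control; ED50 by Litchfield-Wilcoxon.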
In general terms: Writhing tests count abdominal constrictions after an irritant is injected.

Series [4] is described as follows: Ulcerogenicity in po dosed Wistar rat assessed as induction of gastric irritation. The format is toxicity, organism-based, Stomach. To be noted: in vivo, read-out: ID50 (the source's name). In a few lines:
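Groups of eight male Wistar rats (150-175 g) are fasted 48 h with water allowed, then dosed orally (10 ml/kg); controls get vehicle. Rats are killed at 3, 5 and 7 h post-dose, and stomach and intestines are examined for erosion, ulcer or perforation. ID50 is the dose causing irritation in 50% of animals.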

A short description of series [5]: Therapeutic ratio of ID50 for ulcerogenicity in Wistar rat to ED50 for antiinflammatory activity against Mycobacterium butyricum adjuvant-induced polyarthritis in Lewis albino rat adjuvant treated paw. To be noted: in vivo, read-out: TI. The format is ADME. The essentials:
(§2)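 Ratio of the gastric irritation ID50 (oral dose, Wistar rats, lesions scored as irritation in 50% of animals) to the adjuvant polyarthritis ED50 (Lewis rats, 21-day oral dosing). The ED50 is taken from the adjuvant-injected paw or the noninjected paw, with paw volume measured by mercury displacement.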

The nature of series [6]: Therapeutic ratio of ID50 for ulcerogenicity in Wistar rat to ED50 for antiinflammatory activity against Mycobacterium butyricum adjuvant-induced polyarthritis in Lewis albino rat non-injected paw. The class given is ADME. To be noted: in vivo, read-out: TI. In a few lines:
as §2

The subject of series [7] is Rattus norvegicus. Put plainly: Antiinflammatory activity against Mycobacterium butyricum adjuvant-induced polyarthritis in po dosed Lewis albino rat assessed as decrease in adjuvant treated paw edema administered daily for 21 days […]. The format is functional. The essentials:
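Female Charles River-Lewis albino rats (150-170 g), ten per group, housed individually. Heat-killed Mycobacterium butyricum in paraffin oil (0.5 mg/0.1 ml) is injected into the left hind paw. Oral dosing starts the day before adjuvant and continues daily for 21 days, using a Tween 80 aqueous suspension. Paw volume is measured by mercury displacement from injection day onward. ED50 by Litchfield-Wilcoxon, with 95% confidence limits.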

In series [8] the test system is Rattus norvegicus. Put plainly: Antiinflammatory activity against Mycobacterium butyricum adjuvant-induced polyarthritis in po dosed Lewis albino rat assessed as decrease in non-injected paw edema administered daily for 21 days […]. The class given is functional. In a few lines: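 Female Charles River-Lewis albino rats, 150-170 g, groups of ten, housed singly; heat-killed dry Mycobacterium butyricum in white paraffin oil (0.5 mg/0.1 ml) injected into left hind paw. Oral dosing as aqueous suspension with Tween 80 (10 ml/kg), starting the day before adjuvant and daily for 21 days; vehicle controls. Paw volume by mercury displacement from injection day onward; ED50 by Litchfield-Wilcoxon with 95% confidence limits.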

Turning to `O=C(O)Cc1ccc2c(c1)C(=O)c1ccccc1CS2`, in series [1], the inhibition in vivo at 50 mg/kg turned out to be 42.7%. In the case of `NC(=O)Cc1ccc2c(c1)C(=O)c1ccccc1CO2`, the median effective dose (ED50) in series [2] and in series [3] was above 100 mg/kg throughout. In the case of `O=C(O)Cc1ccc2c(c1)Cc1ccccc1CO2`, in series [2], the ED50 amounted to 200 mg/kg. Regarding `COC(=O)Cc1ccc2c(c1)C(=O)c1ccccc1CO2`, the ED50 came out at 31 mg/kg in series [2] and 26.6 mg/kg in series [3]. The corresponding values for `CCOC(=O)Cc1ccc2c(c1)C(=O)c1ccccc1CO2` are 6.85 mg/kg and above 50 mg/kg. The corresponding values for `O=C(O)Cc1ccc2c(c1)C(=O)c1ccc(Cl)cc1CO2` are 26.5 mg/kg and 34.3 mg/kg.

On to `COc1ccc2c(c1)COc1ccc(CC(=O)O)cc1C2=O`, for which the ED50 in series [2] is 58.6 mg/kg; in series [3], above 50 mg/kg. The corresponding values for `O=C(O)Cc1ccc2c(c1)C(=O)c1cc(Cl)ccc1CO2` are above 50 mg/kg and above 50 mg/kg. The corresponding values for `CCCOC(=O)Cc1ccc2c(c1)C(=O)c1ccccc1CO2` are 3.55 mg/kg and 16.7 mg/kg. The corresponding values for `CC(C)OC(=O)Cc1ccc2c(c1)C(=O)c1ccccc1CO2` are 6.84 mg/kg and below 50 mg/kg. `CCCCOC(=O)Cc1ccc2c(c1)C(=O)c1ccccc1CO2`: the ED50 in series [2] was determined as 14.7 mg/kg; in series [3], 12.7 mg/kg. The corresponding values for `CCCCCOC(=O)Cc1ccc2c(c1)C(=O)c1ccccc1CO2` are 2.9 mg/kg and above 50 mg/kg. Turning to `O=C(Cc1ccc2c(c1)C(=O)c1ccccc1CO2)OCc1ccccc1`, the ED50 in series [2] is above 50 mg/kg.

For the compound `O=C(O)Cc1cc(Cl)c2c(c1)C(=O)c1ccccc1CO2`, the ED50 in series [2] was above 50 mg/kg.

Consider `O=C(O)Cc1ccc2c(c1)C(=O)c1cccc(Cl)c1CO2`, for which the ED50 in series [2] was below 50 mg/kg; in series [3] it was above 50 mg/kg. As to `O=C(O)Cc1ccc2c(c1)C(=O)c1cc(F)ccc1CO2`, the ED50 in series [2] is 356 mg/kg. Same read-out and setting: the value for `O=C(O)Cc1ccc2c(c1)C(=O)c1cc(C(F)(F)F)ccc1CO2` was above 50 mg/kg; that for `Cc1cccc2c1C(=O)c1cc(CC(=O)O)ccc1OC2` was above 50 mg/kg. Take `OCCc1ccc2c(c1)C(O)c1ccccc1CO2` (centres undefined): the ED50 in series [2] is above 200 mg/kg. Still for that read-out and setting: the value for `COC(=O)Cc1ccc2c(c1)C(O)c1ccccc1CO2` (centres undefined) was above 200 mg/kg. Same read-out and setting: the value for `COC(=O)Cc1ccc2c(c1)C(OC)c1ccccc1CO2` (centres undefined) was above 200 mg/kg. As for `COc1ccc2c(c1)c(CC(=O)O)c(C)n2C(=O)c1ccc(Cl)cc1` [INDOMETHACIN], in series [4], the TD50 worked out at 1.8 mg/kg. The selectivity ratio in series [5] turned out to be 3.8; in series [6] it was 6.7. The ED50 is 0.47 mg/kg in series [7], 0.7 mg/kg in series [3] and 0.27 mg/kg in series [8]. As for `O=C(O)Cc1ccc2c(c1)C(=O)c1ccccc1CO2` [ISOXEPAC], the TD50 in series [4] stood at 82.5 mg/kg. In addition, the figures for the selectivity ratio in series [5] and in series [6] were 39 and 78, respectively. The median effective dose (ED50) in series [7] is 2.1 mg/kg; in series [3], 7.57 mg/kg; in series [8], 1.06 mg/kg.

These data come from ChEMBL document CHEMBL3272335, “Dibenz[b,e]oxepinalkanoic acids as nonsteroidal antiinflammatory agents. 1. 6,11-Dihydro-11-oxodibenz]b,e]oxepin-2-acetic acids” (J Med Chem, 1977).
